Compound activity from PubChem.
SUMO1-SIM PPI: modulators of human SUMO1-mediated protein-protein interactions; inhibition, % at 20 µM; SUMO1 binding to a labelled peptide, TR-FRET, 1 h; hit rate 0.33% among 360,000; P63165; in the data active = inhibition above about 37%
Target sequence (P63165 whole entry, looked up): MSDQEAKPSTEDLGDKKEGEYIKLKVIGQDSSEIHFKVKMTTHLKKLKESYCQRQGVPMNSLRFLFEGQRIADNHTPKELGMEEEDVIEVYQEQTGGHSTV
DNMT1 block: DNMT1 (human) enzyme inhibition | P26358 | DNMT1 molecular beacon, Hinp1I cleavage, fluorescence | inhibition (reported as % activation of signal), % at 10 µM | hit rate 0.83% among 360,000 | AID 588458; in the data active = inhibition above about 50%
STEP inh: inhibitors of human striatal-enriched phosphatase STEP. recombinant STEP, OMFP fluorogenic substrate, fluorescence. inhibition, % at 20 µM. hit rate 0.25% among 360,000;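 active = inhibition at 20 µM, scaled per plate between control wells, above about 37%, limit read from the data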;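 also: 0% = DMSO with enzyme and substrate and 100% = substrate only without enzyme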
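System: STEP (striatal-enriched tyrosine phosphatase) enzyme, cell-free; medium: Bis-Tris pH 6.0 buffer with DTT, detergent; dosing: 20 µM, 1% DMSO; times: reaction 20 min, ambient temperature; detection: fluorescence, 480/540 nm; read-out basis: normalized % inhibition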
Scp1 inh: blocks human Scp-1 phosphatase activity; Q9GZU7; Recombinant Scp1, phosphopeptide, malachite green phosphate absorbance; inhibition, % at 20 µM; AID 493091; hit rate 0.88% among 340,000;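 active = inhibition above about 50% at 20 µM, limit read from the data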;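 also: plate controls were DMSO wells with enzyme for no effect and wells lacking enzyme for full effect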
Target sequence (Q9GZU7 76-261 limits assumed): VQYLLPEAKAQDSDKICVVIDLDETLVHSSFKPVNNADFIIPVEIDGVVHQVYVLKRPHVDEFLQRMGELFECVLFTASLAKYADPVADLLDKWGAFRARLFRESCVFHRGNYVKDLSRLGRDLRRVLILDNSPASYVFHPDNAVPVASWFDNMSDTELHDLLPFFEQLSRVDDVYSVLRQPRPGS
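Times: enzyme reaction 45 min at room temperature, colour 5 min, stabilisation 30 min. Material: SCP-1 catalytic fragment, aa 76-261. Medium: Acidic Tris acetate buffer with magnesium and detergent. Signal: colorimetric free-phosphate detection, absorbance 630 nm. Read-out basis: % inhibition of SCP-1 phosphate liberation. Reagent: Phosphorylated 17-residue peptide substrate.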
HKDC1 inhibitor: inhibitors of human hexokinase HKDC1. Q2TB90. recombinant HKDC1, G6PDH/diaphorase resazurin coupled fluorescence. inhibition, % at 20 µM. hit rate 0.16% among 340,000. AID 493160;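 active = inhibition above about 35% when tested at 20 µM, limit read from the data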;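 also: plate controls were DMSO wells with enzyme for no effect and DMSO wells lacking enzyme for full effect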
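Test system: HK5 enzyme. Quantity: 5 µg/mL HK5 final. Reagent: glucose and ATP substrates. Schedule: 90 min reaction incubation at room temperature, dark. Technique: resazurin-to-resorufin fluorescence via G6PDH and diaphorase coupling, 525/613 nm. Control set: DMSO wells with and without enzyme mix.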
LMPTP inh: blocks human LMPTP phosphatase; P24666; recombinant LMPTP-A, OMFP fluorogenic substrate, fluorescence intensity; inhibition, % at 20 µM; hit rate 0.22% among 360,000; AID 651560;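 active = compounds that cut the enzyme signal by at least half of the control window in the single-dose screen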;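 also: plate controls were DMSO wells with enzyme plus substrate for no effect and substrate without enzyme for full effect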
Target sequence (P24666 whole entry, looked up): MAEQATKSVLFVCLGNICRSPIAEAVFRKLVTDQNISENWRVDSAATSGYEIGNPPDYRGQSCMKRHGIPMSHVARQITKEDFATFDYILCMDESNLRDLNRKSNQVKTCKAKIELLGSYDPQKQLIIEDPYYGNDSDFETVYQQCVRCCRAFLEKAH
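Material: LMPTP-A; amount: 0.625 nM enzyme; doses: single 20 µM dose; times: reaction 50 min, room temperature, dark; technique: fluorescence intensity of OMFP turnover product; benchmarks: no-enzyme and uninhibited controls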
Scp1 confirm: Scp-1 (human) inhibition, single-dose confirmed. AID 540281. recombinant SCP-1 catalytic domain, phosphate release, malachite green absorbance. inhibition, % at 20 µM. shares compounds with Scp1 inh. hit rate 61% among 2,500;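 also: plate controls were DMSO with enzyme for no effect and buffer wells lacking enzyme for full effect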
MG interference: counter-screen for Scp-1 inhibitors: colorimetric interference; apparent inhibition (interference), % at 20 µM; Colorimetric interference counterscreen, malachite green absorbance 630 nm; 2,500 tested, under 10 active; AID 540313; shares compounds with Scp1 inh;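 also: compounds added after enzyme reaction finished so only phosphate colour detection is probed; plate controls were DMSO wells with completed Scp-1 reaction for no effect and substrate wells lacking enzyme for full effect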
Scp-1 Tm shift: validation of human Scp-1 inhibitors by thermal shift binding; hit rate 25% among 1,500; shares compounds with Scp1 inh; thermal shift relative to vanadate control, % at 40 µM; Recombinant SCP1, Sypro Orange thermal shift Tm; AID 540329;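 active = substances whose mean melting-temperature shift, as a percentage of the reference inhibitor's shift, reaches about 5.3%, limit read from the data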;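 also: 0% = Tm of DMSO wells and 100% = Tm with sodium orthovanadate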
DNMT1 interf DR: beacon fluorescence artifact, dose response counter-screen. molecular beacon fluorescence, spectral interference counter-screen. 200 tested, under 10 active. IC50, µM. shares compounds with DNMT1 block; call rule not given here
DNMT1 confirm: DNMT1 inhibition confirmation, single concentration; shares compounds with DNMT1 block; DNMT1 molecular beacon HinP1I cleavage, fluorescence; inhibition, % at 10 µM; hit rate 8% among 2,300;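 active = average inhibition of at least 30% in the single-concentration confirmation test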
DNMT1 interf: counter-screen for DNMT1 inhibitors: spectral interference. activation (fluorescence interference), % at 10 µM. shares compounds with DNMT1 block. DNMT1 molecular beacon spectral interference counterscreen, fluorescence 485/520. hit rate 1% among 2,300;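 active = activation of at least 30% at 10 µM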;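 also: DNMT1 catalytic domain with a HinP1I cleavage step and a FAM/dabcyl DNA beacon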
STEP conf: confirmation of human STEP phosphatase inhibitors. shares compounds with STEP inh. recombinant STEP, OMFP fluorogenic substrate, fluorescence. inhibition, % at 20 µM. hit rate 32% among 520; call rule not given here;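 also: 0% = enzyme with substrate plus DMSO and 100% = substrate without enzyme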
An asterisk follows results filed as active; nt = not tested or not shown. Rows were chosen to be rich in hits. Some 1.8% of all compounds tested hit in one or more screens of this group.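 The calls were made as follows, unless noted: active = inhibition of at least 30% at 20 µM; inactive = the rest.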

SMILES	SUMO1-SIM PPI	DNMT1 block	STEP inh	Scp1 inh	HKDC1 inhibitor	LMPTP inh	Scp1 confirm	MG interference	Scp-1 Tm shift	DNMT1 confirm	DNMT1 interf	STEP conf	others
C[C@H](CO)N1C[C@H](C)[C@@H](CN(C)C(=O)Nc2ccc(C(F)(F)F)cc2)Oc2ccc(NC(=O)c3ccncc3)cc2C1=O	19	92*	52*	77*	2	64*	-12	-21	nt	1	-1	12
COc1cccc(Nc2c([N+](=O)[O-])cncc2[N+](=O)[O-])c1	-45	2	0	0	5	-2	nt	nt	nt	nt	nt	nt
O=C(c1ccccc1)C(Nc1ccccn1)c1ccccc1 (stereo not drawn)	-4	-1	-2	4	-4	0	nt	nt	nt	nt	nt	nt
O=C(Nc1cc2c(oc1=O)CCCC2=O)c1cccc(Cl)c1	-18	-3	-7	-2	12	-1	nt	nt	nt	nt	nt	nt
CCOC(=O)C1=C(C)NC(=O)NC1c1c(OCC(=O)N2CCCCC2)ccc2ccccc12 (stereo not drawn)	-4	5	2	-5	6	0	-8	-9	nt	nt	nt	nt
O=Cc1cn(-c2ccccc2)nc1-c1cc2cc(O)ccc2oc1=O	44*	3	60*	64*	20	55*	53*	-10	4	nt	nt	79*
C=CCOC1COC2C(OCC=C)COC12 (stereo not drawn)	-2	5	-2	-12	-7	-1	nt	nt	nt	nt	nt	nt
O=[N+]([O-])c1ccc(/C=N/n2c(-c3cccnc3)n[nH]c2=S)cc1	-20	4	56*	60*	-7	43	52*	-19	4	nt	nt	5
N#Cc1c(SCC(=O)Nc2ccc(Cl)cc2Cl)sc2c(O)cc(=O)[nH]c12	4	21	7	41	2	22	nt	nt	nt	nt	nt	nt
Cc1ccc(-n2c(C)nc3oc4ccccc4c(=O)c3c2=O)cc1	25	99*	49*	68*	10	61*	61*	-10	5	6	-2	85*
COc1ccccc1CCNS(=O)(=O)c1cc2c3c(c1)CCN3C(=O)CC2	-3	3	0	-5	-2	1	nt	nt	nt	nt	nt	nt
O=C(N/N=C/C=C\c1ccccc1[N+](=O)[O-])c1cccs1	-20	0	0	4	2	-1	nt	nt	nt	nt	nt	nt
O=C(N/N=C/C(Br)=C/c1ccccc1)c1ccc([N+](=O)[O-])cc1	2	57*	88*	97*	2	78*	84*	-12	2	5	0	6
COc1ccc(NC(=O)/C(C#N)=C\c2ccc(OCc3ccc(C(=O)O)cc3)c(OC)c2)cc1	8	-5	89*	75*	2	76*	62*	-7	-10	nt	nt	5
N#C/C(=C\c1ccc(OCc2ccc(F)cc2)cc1)C(=O)Nc1cccc(C(=O)O)c1	26	-3	92*	93*	13	31	74*	-4	5	nt	nt	6
CN(C)c1ccc(S(=O)(=O)NCC(=O)N2CCN(c3ccccc3)CC2)cc1[N+](=O)[O-]	-20	4	3	7	-5	1	nt	nt	nt	nt	nt	nt
